{"data": "Results of several laboratories"}
{"Structure (SMILES)": "CCCCCn1cc(C(=O)Nc2cccc3ccccc23)c2ccccc21", "species": "male Long-Evans rat", "sample": "plasma", "route": "intraperitoneal", "dose": "3 mg/kg", "measurement": "AUC(0-inf)", "value": "5960 ng·h/mL"}
{"Structure (SMILES)": "CC(C)(C)[C@H](NC(=O)[C@H](CCONC(=N)N)NC(=O)Cc1ccc(CNC(=N)N)cc1)C(=O)N[C@@H](CCONC(=N)N)C(=O)NCc1ccc(C(=N)N)cc1", "species": "male Sprague-Dawley rat", "sample": "plasma", "route": "intraperitoneal", "dose": "2.5 mg/kg", "measurement": "AUC(0-inf)", "value": "9640 ng·h/mL"}
{"Structure (SMILES)": "CCCCCCCC(=O)N[C@@H](CCCCN)C(=O)N[C@@H](CCCCN)C(=O)N[C@@H](C)C(=O)N[C@@H](CC(C)C)C(=O)N[C@@H](CCCCN)C(=O)N[C@@H](CC(C)C)C(=O)N[C@@H](C)C(=O)N[C@@H](CCCCN)C(=O)N[C@@H](CCCCN)C(=O)N1CCC[C@H]1C(=O)N[C@@H](CC(C)C)C(=O)N[C@@H](CCCCN)C(=O)N[C@@H](CC(C)C)C(=O)N[C@@H](CC(C)C)C(=O)N[C@@H](CCCCN)C(N)=O", "species": "male Sprague-Dawley rat", "sample": "blood", "route": "intravenous", "dose": "3 mg/kg", "setting": "infusion", "measurement": "AUC(0-inf)", "value": "273 ng·h/mL"}
{"Structure (SMILES)": "[2H]C([2H])(c1cc(F)c(F)cc1F)n1c(=O)n(Cc2ncn(C)n2)c(=O)[nH]/c1=N\\c1cc2cn(C)nc2cc1Cl", "species": "male Sprague-Dawley rat", "sample": "plasma", "route": "intravenous", "dose": "5 mg/kg", "measurement": "AUC(0-t)", "value": "78000 ng·h/mL"}
{"Structure (SMILES)": "Cl.Cl.O=C(CCN1CCCCC1)c1ccc(-c2ccc(C(=O)CCN3CCCCC3)cc2)cc1", "species": "Sprague-Dawley rat", "sample": "plasma", "route": "oral", "dose": "25 mg/kg", "measurement": "AUC(0-t)", "value": "135 ng·h/mL"}
{"Structure (SMILES)": "Cn1cnc(Cn2c(=O)[nH]/c(=N\\c3cc4cn(C)nc4cc3Cl)n(Cc3cc(F)c(F)cc3F)c2=O)n1", "species": "male Sprague-Dawley rat", "sample": "plasma", "route": "intravenous", "dose": "5 mg/kg", "measurement": "AUC(0-t)", "value": "81000 ng·h/mL"}
{"Structure (SMILES)": "O=C([O-])C(=O)[O-].[NH-][C@@H]1CCCC[C@H]1[NH-].[Pt+4] (relative stereo)", "species": "rat", "sample": "plasma", "route": "oral", "dose": "10 mg/kg", "measurement": "AUC(0-inf)", "value": "170 ng·h/mL"}
{"Structure (SMILES)": "N=c1c2c(-c3ccccc3)c(-c3ccccc3)n(Cc3ccccc3)c2ncn1[C@H]1CC[C@H](O)CC1", "species": "male Sprague-Dawley rat", "sample": "plasma", "route": "oral", "dose": "2 mg/kg", "setting": "single dose", "measurement": "AUC(0-inf)", "value": "1500 ng·h/mL"}
{"Structure (SMILES)": "[2H]C([2H])([2H])n1cc2cc(Nc3nc(=O)n(Cc4ncn(C)n4)c(=O)n3Cc3cc(F)c(F)cc3F)c(Cl)cc2n1", "species": "male Sprague-Dawley rat", "sample": "plasma", "route": "oral", "dose": "25 mg/kg", "measurement": "AUC(0-t)", "value": "334000 ng·h/mL"}
{"Structure (SMILES)": "CCCCCn1nc(C(=O)Nc2cccc3ccccc23)c2ccccc21", "species": "male Long-Evans rat", "sample": "plasma", "route": "intraperitoneal", "dose": "3 mg/kg", "measurement": "AUC(0-inf)", "value": "314 ng·h/mL"}
{"Structure (SMILES)": "CCC[C@@](N)(CO)CCc1ccc(OCCCCCC(C)C)cc1", "species": "rat", "sample": "plasma", "route": "oral", "dose": "30 mg/kg", "measurement": "AUC(0-t)", "value": "6.18 µM·h"}
{"Structure (SMILES)": "COC(=O)C(NC(=O)c1cn(CCCCCF)c2ccccc12)C(C)(C)C (stereo not shown)", "species": "male Sprague-Dawley rat", "sample": "plasma", "route": "subcutaneous", "dose": "50 µg/kg", "measurement": "AUC(0-t)", "value": "8.61 ng·h/mL"}
{"Structure (SMILES)": "CN(C)C(=O)Oc1cc(OC(=O)N(C)C)cc(-c2cc3ccc(O)cc3o2)c1", "species": "male rat", "sample": "plasma", "route": "oral", "dose": "5 mg/kg", "measurement": "AUC(0-inf)", "value": "26.2 ng·h/mL"}
